Values joined by “and” are separate entries in the source; they are usually repeats but may differ in a detail not shown here. Equal entries are not always repeated.
What was measured:
Type in all cases: functional
Homo sapiens [1] = species on record: Homo sapiens; assay: In vitro decreasing the GSH content in normal in human erythrocytes at 0.01 mM
Summary of the method: (§1)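 Blood (30–40 mL) from normal or G6PD-deficient human volunteers, anticoagulated with sodium edetate. Washed erythrocytes suspended to 50% in buffered dextrose saline, incubated with each compound at 37 °C for 2 h. Reaction stopped on ice for 5 min. Cells spun at 1500g for 10 min at 5 °C, washed twice in ice-cold buffered saline dextrose, resuspended to 50%.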

Homo sapiens [2] = species on record: Homo sapiens; assay: In vitro decreasing the GSH content in normal in human erythrocytes at 0.05 mM; summary of the method: as §1
Homo sapiens [3] = species on record: Homo sapiens; assay: In vitro methemoglobin (metHb) forming activity in Glucose-6-phosphate dehydrogenase- (G6PD-) deficient human erythrocytes at 0.05 mM; summary of the method: as §1
Homo sapiens [4] = species on record: Homo sapiens; assay: In vitro methemoglobin (metHb) forming activity in normal human erythrocytes at 0.05 mM; summary of the method: as §1
Homo sapiens [5] = species on record: Homo sapiens; assay: In vitro methemoglobin (metHb) forming activity in normal human erythrocytes.; summary of the method: as §1

Structure (SMILES) | GSH level (mg) (Homo sapiens [1]) | GSH level (Homo sapiens [2]) | Methemoglobin (Homo sapiens [3]) | Methemoglobin (Homo sapiens [4]) | Methemoglobin (Homo sapiens [5])
CC(CCCN)Nc1cc(O)cc2cccnc12 (stereo unspecified) | 63.8% and 45.8% | 63.4% and 44.8% | 1.7% and 1.2% | 1.1% | 1.1%
COc1cc(N)c2ncccc2c1O |  |  | 43.8% and 22.3% | 34.2% | 
Nc1cc(O)c(O)c2cccnc12 [5,6-DIHYDROXY-8-AMINOQUINOLINE] |  |  |  | 22.3% | 4.8%
CC(CCCN)Nc1cc(O)c(O)c2cccnc12 (stereo unspecified) [5-HYDROXYDESMETHYLPRIMAQUINE] |  |  |  | 16.3% | 4.2%
COc1cc(NC(C)CCCN)c2ncccc2c1O (stereo unspecified) [5-HYDROXYPRIMAQUINE] |  |  |  | 12.8% | 3.4%
COc1cc(NC(C)CCCN)c2ncccc2c1 (stereo unspecified) [PRIMAQUINE] |  | 60% and 47.4% | 1.3% | 1% | 
